Bioassay records deposited in PubChem by several laboratories.
The sample as a whole holds a higher share of hits than the screen did.
Dynein cargo inh: inhibitors of GR-EGFP nuclear translocation, primary screen, dynein cargo transport inhibitor project, imaging, high-content, 3617.4 mouse cells. test concentration mostly 20 µM; stimulated with dexamethasone, 1 µM; stronger effect = lower value. z-score, hits read low. 0.47% of 220,000 active. AID 1381, 2008;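 active = plate z-score of nuclear minus cytoplasmic receptor signal below a set negative limit, without overly bright fluorescence or cell loss, cut at about -3.5 in these data, passing the limit was not always enough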;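 also: z-score of nuclear minus cytoplasmic ring GR-EGFP intensity difference per well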
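Also added: dexamethasone, 1.0 µM final. Medium: tet-free, stripped-serum medium. Detection: fixed, Hoechst-stained cells imaged at 10x for EGFP. Read-out: nuclear-to-cytoplasmic GR-EGFP distribution per well. Times: induction 48 h, compound 1 h, agonist 30 min.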
CHOP inhibitor: inhibitors of CHOP promoter induction, primary screen, cell-based, unfolded protein response, luciferase reporter; CHO-K1 CHOP-promoter luciferase, tunicamycin-induced, 15-18 h; 3.8% of 220,000 active; AID 2732, 2010; inhibition, % at 10 µM;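 active = compounds that reduced the stress-induced luciferase reporter signal by more than about 70% of percent inhibition, limit read from the data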;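 also: 0% = tunicamycin plus vehicle and 100% = wells without tunicamycin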
CHOP UPR activ: activators of apoptotic CHOP UPR arm, primary screen, cell-based, CHO-CHOP luciferase reporter, luminescence, uHTS; UPR activation; percent of tunicamycin response over DMSO baseline; AID 449763, 2010; 0.34% of 330,000 active; activation, % at 10 µM;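 active = at 10 µM dose, activation of 40% or more, normalized to positive control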;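 also: 100% = tunicamycin at 10 µg/mL and 0% = DMSO alone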
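System: CHO CHOP reporter cells. Amount: 500 cells per well. Buffer or medium: F12 medium, 10% FBS. Compound dosing: one dose, 10 µM in 0.5% DMSO. Incubation: 6 h compound exposure at 37 °C after overnight seeding. Technique: Steady-Glo luciferase luminescence. Benchmarks: tunicamycin and DMSO controls.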
XBP1 UPR activ: activators of adaptive XBP1 UPR arm, primary screen, cell-based, CHO-XBP1 luciferase reporter, luminescence, uHTS; IRE1-XBP1 UPR activation; percent of tunicamycin response, DMSO as zero; activation, % at 20 µM; 0.33% of 330,000 active; AID 463104, 2010;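 active = versus positive control, 20 µM dose yields 30% or more activation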;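 also: 100% = tunicamycin at 10 µg/mL and 0% = DMSO only wells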
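Assay system: IRE1-XBP1 luciferase reporter CHO line. Input: 1000 cells/well. Buffer or medium: F12 with 10% serum. Doses: 20 µM, 1% DMSO. Times: overnight seeding at 37 °C, 6 h compound treatment at 37 °C. Technique: Steady-Glo luciferase glow luminescence, 10 min after reagent addition.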
L major viab: Leishmania major promastigote growth inhibition, primary screen; 9% of 200,000 active; Leishmania major promastigotes, resazurin fluorescence viability; inhibition, % at 10 µM; in the data active = inhibition above about 50%;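 also: promastigotes grown with compound for 44 hours at 28 °C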
T cruzi inh: inhibitors of intracellular T. cruzi growth, primary screen, luminescence, NIH3T3 host cells. inhibition, % (concentration not given with the values). AID 1885, 2009. 1.4% of 300,000 active. T. cruzi beta-gal in NIH3T3, 90 h;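 active = mean inhibition across valid replicates above about 55%, limit read from the data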;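 also: signal also drops with host cell toxicity which is not excluded here; 0% = plate median of DMSO wells and 100% = zero luminescence signal; higher percent means less beta-gal luminescence so fewer parasites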
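assay system = mouse NIH/3T3 fibroblasts infected with β-gal-expressing T. cruzi Tulahuen C4 | input = 5,000 NIH/3T3 host cells per well | buffer or medium = DMEM plus 2% FBS | timing = 3 h host attachment, then at least 90 h co-culture | measured by = GalScreen luminescence, 60 min | evaluation = luminescence reflecting intracellular parasite burden, expressed as percent inhibition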
Starred values were filed as active, the others as inactive; ? = inconclusive; nt = no result shown.

SMILES | Dynein cargo inh | CHOP inhibitor | CHOP UPR activ | XBP1 UPR activ | L major viab | T cruzi inh
CCC(=O)NC(c1cccs1)c1ccc2cccnc2c1O (stereo unspecified) | -0.871 | 86.1* | 23.2 | 5.2 | 100.0* | 78.2*
CCc1ccc(OCC(O)CN2CCC(CN3C(=O)c4cccc5cccc(c45)C3=O)CC2)cc1 (stereo unspecified) | -0.463 | 93.7* | 1.5 | 1.8 | 100.3* | 55.9*
CCOc1ccccc1CN1CCNC(=O)C1CC(=O)NCc1nc(C)cs1 (stereo unspecified) | nt | nt | -0.3 | -0.3 | nt | -2.2
COc1ccc(COCC(O)CN2CCC(CN3C(=O)c4cccc5cccc(c45)C3=O)CC2)cc1OC (stereo unspecified) | -0.889 | 32.8 | 0.8 | -0.6 | 21.8 | 40.5
CCOC(=O)c1cc2c(=O)n3ccccc3nc2n(Cc2ccco2)c1=NC(=O)c1cccnc1 | 0.726 | 18.4 | -0.6 | -2.9 | 39.8 | 13.5
CS(=O)(=O)N(CC(=O)Nc1ccccc1Sc1ccccc1)c1cccc(Br)c1 | -0.968 | 77.1* | -0.3 | -4.6 | 1.8 | 0.4
Cc1ccc(C(=O)Nc2cccc(NC(=O)CN3CCCCC3)c2)cc1 | nt | nt | -0.9 | 0.6 | nt | 8.4
COc1ccc(CC(=O)OCC(=O)Nc2c(C)n(C)n(-c3ccccc3)c2=O)cc1OC | nt | nt | -0.8 | 0.0 | nt | nt
COc1cccc(CC2(CO)CCCN(C/C=C/c3ccccc3OC)C2)c1 (stereo unspecified) | -0.255 | 21.8 | -1.9 | 3.6 | 41.1 | 62.5*
O=C(c1ccccc1)c1cccc(C(=O)c2ccccc2)c1 | nt | nt | 1.5 | 1.3 | nt | nt
O=C(COC(=O)c1ccc2c(c1[N+](=O)[O-])C(=O)c1ccccc1C2=O)NC1CC1 | -3.21 | 18.6 | 8.4 | -2.2 | -1.1 | 66.0*
COc1ccc(Cn2c(/C=C/c3ccccc3)nc3ccccc32)cc1 | nt | 46.7 | 7.6 | 6.5 | 37.5 | 35.1
COc1ccc(NCc2nnc(-c3ccccc3)o2)cc1 | nt | nt | 1.1 | -4.3 | nt | 24.9
COc1ccc(CN(C(=O)CSc2nnc(-c3ccccc3C)o2)c2ccc(F)cc2)cc1 | -0.287 | 4.4 | 1.7 | -4.5 | 14.6 | 16.4
CCOc1ccccc1CN1C(=O)C2(OCCO2)c2ccccc21 | nt | nt | 1.3 | -3.1 | nt | 14.7
O=C(CSc1nc2ccccc2c(=O)n1-c1ccc(F)cc1)NCc1ccco1 | -0.056 | -0.5 | -1.1 | -2.4 | 39.5 | -2.6
COc1ccc(-c2cc(C(=O)O)nc3ccc4ccccc4c23)cc1OC | 0.717 | -2.9 | 3.4 | -2.3 | -4.3 | -15.0
c1ccc(SCCOCCN2CCc3ccccc3C2)cc1 | -0.199 | 21.2 | -1.8 | -1.8 | 89.8* | ?
COc1ccc(N2CCN(C(=O)CN3CCN(c4nc(-c5ccc(F)cc5)cs4)CC3)CC2)cc1 | 1.3 | 79.5* | 5.6 | -1.1 | 43.9 | 3.2
Cc1ccc(S(=O)(=O)/N=C(\c2ccccc2)N(C)S(=O)(=O)c2ccccc2)cc1 | 0.682 | 67.2 | -1.5 | -2.6 | 63.2* | -3.7
Cn1c(SC(C(=O)Nc2ccc(F)cc2)c2ccccc2)nc2ccccc21 (stereo unspecified) | 2.01 | 22.6 | 1.6 | -0.3 | 8.4 | 3.2
Cc1ccc(C(=O)COC(=O)c2ccc3c(c2)C(=O)N(c2cccc4ncccc24)C3=O)cc1 | 2.09 | 39.0 | -0.8 | -2.6 | 75.6* | -11.4
Cc1ccc(S(=O)(=O)C2(C(=O)N3CCN(c4cc(C)ccc4C)CC3)CC2)cc1 | -1.02 | 69.7 | -0.1 | -2.8 | 72.5* | 12.6
Cc1cc(Oc2nc3c(C)cccn3c(=O)c2/C=C(\C#N)S(=O)(=O)c2ccccc2)ccc1Cl | -0.155 | 55.8 | 10.2 | 5.2 | 54.4* | -17.4
O=C(NCC(=O)N(c1ccccc1)C(C(=O)NC1CCCCC1)c1cccnc1)c1cccs1 (stereo unspecified) | 0.0629 | 85.6* | -1.7 | -1.0 | -7.9 | -16.7
SMILES | Dynein cargo inh | CHOP inhibitor | CHOP UPR activ | XBP1 UPR activ | L major viab | T cruzi inh
O=C(Nc1cc(S(=O)(=O)N2CCCCC2)ccc1Oc1ccccc1)C1=COCCO1 | nt | nt | 0.6 | -3.5 | nt | 30.9
CCOC(=O)c1nn(-c2ccc(OCC)cc2)c2nc(-c3cccc(OC)c3)c(C#N)c(=O)n12 | 1.08 | 39.1 | 0.6 | -0.7 | -1.9 | 2.3
CN1C(=O)CSC1=S | nt | nt | -1.1 | -7.3 | nt | -14.3
CCCCCNC(=O)Cn1c(=O)c2c(ncn2CC(C)C)n(Cc2ccccc2)c1=O | nt | nt | 0.0 | -2.2 | nt | 9.5
COC(=O)CSc1ncnc2c1cnn2Cc1ccccc1 | -0.0805 | -7.1 | 0.3 | -3.2 | -4.6 | 5.2
Cc1ccc(S(=O)(=O)NC(C)C(=O)OCC(=O)N(C)c2ccccc2)cc1 (stereo unspecified) | nt | nt | -0.7 | -0.1 | nt | nt
O=C(OCCNc1nc(-c2ccccc2)nc2ccccc12)c1ccncc1 | -1.13 | 5.9 | 0.1 | 1.3 | 71.8* | 18.3
CCCCC(=O)Nc1ccc(C(=O)NNC(=S)NC(=O)c2cccs2)cc1 | 1.76 | 33.8 | 0.7 | -2.7 | 62.4* | -17.1
COC(C[C@@H]1O[C@H]1[C@H](O)[C@@H](C)OCc1ccccc1)OC | nt | nt | 1.2 | -1.6 | nt | 0.3
Cc1ccc2nc(C(=O)N3CCc4c([nH]c5ccccc45)C3c3ccccn3)cn2c1 (stereo unspecified) | -0.409 | 24.0 | 2.4 | 0.9 | 68.2* | 11.3
CN(C)CCN(C(=O)/C=C/c1cccs1)c1nc2ccc(F)cc2s1 | -0.799 | 45.0 | 4.9 | -1.4 | 3.2 | 42.8
Oc1ccccc1CN(Cc1ccco1)CC(O)COCc1ccc(Cl)cc1 (stereo unspecified) | 0.826 | 83.5* | -1.7 | -3.0 | 4.8 | 7.9
Cc1ccc([C@H]2C(C#N)=C(N)Oc3cc(C)oc(=O)c32)o1 | 1.39 | -22.5 | 0.8 | -5.8 | 100.0* | -16.5
O=C1c2cccc3c(Nc4ccccc4Cl)c([N+](=O)[O-])cc(c23)C(=O)N1CCO | -0.418 | -16.9 | -0.1 | -2.7 | 37.7 | 59.3*
Cc1onc(-c2ccccc2)c1C(=O)c1ccccc1 | -0.34 | -1.1 | -1.5 | -1.8 | nt | 1.4
COc1ccc(S(=O)(=O)Nc2c(C)cc(C)cc2C)c2cccnc12 | nt | nt | 0.0 | -2.2 | nt | 10.8
O=C(CN1CCN(c2ccccn2)CC1)N1c2ccccc2Sc2ccc(C(F)(F)F)cc21 | -0.375 | 57.9 | -2.2 | 0.5 | 68.0* | 20.5
CCOC(=O)N1CCN(C(=O)CN(Cc2ccc(Cl)cc2)S(=O)(=O)c2ccc(C)cc2)CC1 | 0.396 | 20.9 | 1.2 | -4.0 | 92.9* | 21.9
